This is an account of results in ChEMBL document CHEMBL4265926, “Synthesis and antibacterial activity evaluation of novel biaryloxazolidinone analogues containing a hydrazone moiety as promising antibacterial agents” (Eur J Med Chem, 2018).

What all share (assay type): functional
Experiment [1] has as its system Enterococcus faecalis. The experiment is described as follows: Antibacterial activity against linezolid-resistant Enterococcus faecalis by broth liquid microdilution method. The method in brief:
(§1)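 Isolates were identified on an automated MicroScan WalkAway 96 system. Susceptibility was tested by broth microdilution following CLSI guidelines. MIC was taken as the lowest concentration giving complete inhibition of bacterial growth. S. aureus ATCC 29213 served as the control strain.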
A general note: Broth dilution looks for growth in wells or tubes with falling amounts of substance.

Experiment [2] concerns Staphylococcus aureus. The experiment is described as follows: Antibacterial activity against Staphylococcus aureus ATCC 29213 by broth liquid microdilution method. A digest of the protocol: as §1
Experiment [3] deals with Staphylococcus aureus. Description: Antibacterial activity against methicillin-sensitive Staphylococcus aureus by broth liquid microdilution method. The method in brief:
as §1

Experiment [4] relates to Enterococcus faecium. Description: Antibacterial activity against vancomycin-resistant Enterococcus faecium by broth liquid microdilution method. The method in brief: as §1
Experiment [5] has as its system Staphylococcus aureus. Description: Antibacterial activity against methicillin-resistant Staphylococcus aureus by broth liquid microdilution method. The method in brief: as §1

In brackets after ≈: the same amount, converted by molar mass.

As to `CC(=O)NC[C@H]1CN(c2ccc(-c3ccc(/C=N/N4CCN(C(=O)OC(C)(C)C)CC4)cc3)c(F)c2)C(=O)O1`, the minimal inhibitory concentration (MIC) in experiment [1], in experiment [2], in experiment [3] and in experiment [4] was over 2 µg/mL each time.
Consider `CC(=O)NC[C@H]1CN(c2ccc(-c3ccc(/C=N/N4CCN(C(=O)c5ccncc5)CC4)cc3)c(F)c2)C(=O)O1`, for which the minimal inhibitory concentration (MIC) (usually the least concentration at which growth counts as inhibited) in experiment [1] came out at 0.25 µg/mL (≈ 0.459 µM); in experiment [2], 0.25 µg/mL (≈ 0.459 µM); in experiment [5], 0.25 µg/mL (≈ 0.459 µM); in experiment [3], 0.125 µg/mL (≈ 0.23 µM); in experiment [4] it was 0.25 µg/mL (≈ 0.459 µM).
For `CC(=O)NC[C@H]1CN(c2ccc(-c3ccc(/C=N/N4CCN(C(=O)c5ccc(Br)cc5)CC4)cc3)c(F)c2)C(=O)O1`, the MIC in experiment [1], in experiment [2], in experiment [5], in experiment [3] and in experiment [4] was 0.125 µg/mL (≈ 0.201 µM) each time.
On to `C=CCN1CCN(/N=C/c2ccc(-c3ccc(N4C[C@H](CNC(C)=O)OC4=O)cc3F)cc2)CC1`, for which the MIC in experiment [1] was 0.125 µg/mL (≈ 0.261 µM); in experiment [2], 0.5 µg/mL (≈ 1.04 µM); in experiment [5], 0.125 µg/mL (≈ 0.261 µM); in experiment [3] it was 0.125 µg/mL (≈ 0.261 µM); in experiment [4], 0.125 µg/mL (≈ 0.261 µM).
Take `CC(=O)NC[C@H]1CN(c2ccc(-c3ccc(/C=N/N4CCN(C(=O)c5ccccn5)CC4)cc3)c(F)c2)C(=O)O1`: the minimum inhibitory concentration (MIC) in experiment [1], in experiment [2], in experiment [5], in experiment [3] and in experiment [4] was 0.125 µg/mL (≈ 0.23 µM) in each case.
For the molecule `CC(=O)NC[C@H]1CN(c2ccc(-c3ccc(/C=N/N4CCN(C(=O)c5ccccc5)CC4)cc3)c(F)c2)C(=O)O1`, the minimal inhibitory concentration (MIC) is 0.25 µg/mL (≈ 0.46 µM) in experiment [1]; 0.25 µg/mL (≈ 0.46 µM) in experiment [2]; 0.25 µg/mL (≈ 0.46 µM) in experiment [5]; 0.125 µg/mL (≈ 0.23 µM) in experiment [3]; 0.25 µg/mL (≈ 0.46 µM) in experiment [4].
As to `COc1ccc(C(=O)N2CCN(/N=C/c3ccc(-c4ccc(N5C[C@H](CNC(C)=O)OC5=O)cc4F)cc3)CC2)cc1`, the MIC in experiment [1], in experiment [2], in experiment [5], in experiment [3] and in experiment [4] was 0.125 µg/mL (≈ 0.218 µM) throughout.
For `COC(=O)N1CCN(/N=C/c2ccc(-c3ccc(N4C[C@H](CNC(C)=O)OC4=O)cc3F)cc2)CC1`, the MIC in experiment [1], in experiment [2], in experiment [5], in experiment [3] and in experiment [4] was 0.125 µg/mL (≈ 0.251 µM) throughout.
As for `CC(=O)NC[C@H]1CN(c2ccc(-c3ccc(/C=N/N4CCN(C(=O)C(F)(F)F)CC4)cc3)c(F)c2)C(=O)O1`, the MIC in experiment [1], in experiment [2], in experiment [5], in experiment [3] and in experiment [4] was 0.125 µg/mL (≈ 0.233 µM) each time.
Take `CC(=O)NC[C@H]1CN(c2ccc(-c3ccc(/C=N/N4CCN(S(C)(=O)=O)CC4)cc3)c(F)c2)C(=O)O1`: the minimum inhibitory concentration (MIC) was determined as 0.5 µg/mL (≈ 0.966 µM) in experiment [1]; 1 µg/mL (≈ 1.93 µM) in experiment [2]; 0.5 µg/mL (≈ 0.966 µM) in experiment [5]; 1 µg/mL (≈ 1.93 µM) in experiment [3]; 2 µg/mL (≈ 3.86 µM) in experiment [4].
Turning to `CC(=O)NC[C@H]1CN(c2ccc(-c3ccc(/C=N/N4CCN(C(C)=O)CC4)cc3)c(F)c2)C(=O)O1`, the minimal inhibitory concentration (MIC) in experiment [1] is 0.25 µg/mL (≈ 0.519 µM); in experiment [2], 0.25 µg/mL (≈ 0.519 µM); in experiment [5], 0.25 µg/mL (≈ 0.519 µM); in experiment [3] it was 0.125 µg/mL (≈ 0.26 µM); in experiment [4], 0.5 µg/mL (≈ 1.04 µM).
For the molecule `COc1cccc(C(=O)N2CCN(/N=C/c3ccc(-c4ccc(N5C[C@H](CNC(C)=O)OC5=O)cc4F)cc3)CC2)c1`, the MIC in experiment [1] turned out to be 1 µg/mL (≈ 1.74 µM); in experiment [2], 0.25 µg/mL (≈ 0.436 µM); in experiment [5], 0.25 µg/mL (≈ 0.436 µM); in experiment [3] it was 0.25 µg/mL (≈ 0.436 µM); in experiment [4], 1 µg/mL (≈ 1.74 µM).
Regarding `CC(=O)NC[C@H]1CN(c2ccc(-c3ccc(/C=N/N4CCN(C(=O)c5cccnc5)CC4)cc3)c(F)c2)C(=O)O1`, the MIC in experiment [1], in experiment [2], in experiment [5], in experiment [3] and in experiment [4] was 0.125 µg/mL (≈ 0.23 µM) in each case.
Regarding `CC(=O)NC[C@H]1CN(c2ccc(-c3ccc(/C=N/N4CCN(C(=O)c5ccc(Cl)cc5)CC4)cc3)c(F)c2)C(=O)O1`, the MIC in experiment [1] came out at 0.25 µg/mL (≈ 0.432 µM); in experiment [2] it was 0.0675 µg/mL (≈ 0.117 µM); in experiment [5], 0.0675 µg/mL (≈ 0.117 µM); in experiment [3] it was 0.0675 µg/mL (≈ 0.117 µM); in experiment [4], 0.25 µg/mL (≈ 0.432 µM).
Regarding `C#CCN1CCN(/N=C/c2ccc(-c3ccc(N4C[C@H](CNC(C)=O)OC4=O)cc3F)cc2)CC1`, the MIC in experiment [1], in experiment [2], in experiment [5], in experiment [3] and in experiment [4] was 0.125 µg/mL (≈ 0.262 µM) each time.
For the molecule `CC(=O)NC[C@H]1CN(c2ccc(-c3ccc(/C=N/N4CCN(C(=O)c5ccco5)CC4)cc3)c(F)c2)C(=O)O1`, the MIC in experiment [1] was 0.25 µg/mL (≈ 0.469 µM); in experiment [2], 0.25 µg/mL (≈ 0.469 µM); in experiment [5], 0.25 µg/mL (≈ 0.469 µM); in experiment [3], 0.125 µg/mL (≈ 0.234 µM); in experiment [4], 0.25 µg/mL (≈ 0.469 µM).
Turning to `CC(=O)NC[C@H]1CN(c2ccc(-c3ccc(/C=N/N4CCN(C(=O)c5cnccn5)CC4)cc3)c(F)c2)C(=O)O1`, the MIC in experiment [1], in experiment [2], in experiment [5], in experiment [3] and in experiment [4] was 0.125 µg/mL (≈ 0.229 µM) in each case.
For the molecule `CC(=O)NC[C@H]1CN(c2ccc(-c3ccc(/C=N/N4CCN(C(=O)N(C)C)CC4)cc3)c(F)c2)C(=O)O1`, the MIC came out at 0.25 µg/mL (≈ 0.49 µM) in experiment [1]; 0.0675 µg/mL (≈ 0.132 µM) in experiment [2]; 0.0675 µg/mL (≈ 0.132 µM) in experiment [5]; 0.0675 µg/mL (≈ 0.132 µM) in experiment [3]; 0.25 µg/mL (≈ 0.49 µM) in experiment [4].
For the molecule `CC(=O)NC[C@H]1CN(c2ccc(-c3ccc(/C=N/N4CCN(C(=O)c5ccc(C(F)(F)F)cc5)CC4)cc3)c(F)c2)C(=O)O1`, the minimal inhibitory concentration (MIC) in experiment [1], in experiment [2], in experiment [5], in experiment [3] and in experiment [4] was 0.125 µg/mL (≈ 0.204 µM) throughout.
As for `CC(=O)NC[C@H]1CN(c2ccc(-c3ccc(/C=N/N4CCN(C(=O)c5cccs5)CC4)cc3)c(F)c2)C(=O)O1`, the MIC in experiment [1] was found to be 0.5 µg/mL (≈ 0.91 µM); in experiment [2], 0.125 µg/mL (≈ 0.227 µM); in experiment [5], 0.25 µg/mL (≈ 0.455 µM); in experiment [3] it was 0.25 µg/mL (≈ 0.455 µM); in experiment [4], 0.5 µg/mL (≈ 0.91 µM).
In the case of `CC(=O)NC[C@H]1CN(c2ccc(-c3ccc(/C=N/N4CCN(Cc5ccccc5)CC4)cc3)c(F)c2)C(=O)O1`, the MIC in experiment [1], in experiment [2], in experiment [5], in experiment [3] and in experiment [4] was 0.125 µg/mL (≈ 0.236 µM) each time.
Take `CCC(=O)N1CCN(/N=C/c2ccc(-c3ccc(N4C[C@H](CNC(C)=O)OC4=O)cc3F)cc2)CC1`: the minimal inhibitory concentration (MIC) in experiment [1], in experiment [2], in experiment [5], in experiment [3] and in experiment [4] was 0.125 µg/mL (≈ 0.252 µM) each time.
For the molecule `COc1ccccc1C(=O)N1CCN(/N=C/c2ccc(-c3ccc(N4C[C@H](CNC(C)=O)OC4=O)cc3F)cc2)CC1`, the minimal inhibitory concentration (MIC) in experiment [1] stood at 0.125 µg/mL (≈ 0.218 µM); in experiment [2], 0.5 µg/mL (≈ 0.872 µM); in experiment [5] it was 0.125 µg/mL (≈ 0.218 µM); in experiment [3], 0.0675 µg/mL (≈ 0.118 µM); in experiment [4], 0.125 µg/mL (≈ 0.218 µM).
On to `CC(=O)NC[C@H]1CN(c2ccc(-c3ccc(/C=N/N4CCN(C(=O)CN)CC4)cc3)c(F)c2)C(=O)O1`, for which the MIC in experiment [1] was determined as 0.5 µg/mL (≈ 1.01 µM); in experiment [2], 0.125 µg/mL (≈ 0.252 µM); in experiment [5], 0.25 µg/mL (≈ 0.503 µM); in experiment [3], 0.25 µg/mL (≈ 0.503 µM); in experiment [4], 0.5 µg/mL (≈ 1.01 µM).
